These results are taken from ChEMBL document CHEMBL1155761, “Isolation and structure of five new cancer cell growth inhibitory bufadienolides from the Chinese traditional drug Ch'an Su” (J Nat Prod, 2001).

Holding throughout (assay type): functional, cell-based
One experiment deals with DU-145. Description: Cytotoxicity against human DU145 cells after 72 hrs by MTT assay. To be noted: DU-145, 72 h. In general terms: Tetrazolium dyes change colour on reduction, which living cells bring about.
In another experiment the test system is HL-60. Description: Cytotoxicity against human HL60 cells after 72 hrs by MTT assay. To be noted: HL-60, 72 h. In short, it runs like this: (§1)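 Cells seeded per well in 0.2 mL culture medium: 2 × 10^4 cells for KB and HL-60, 5 × 10^3 cells for MH-60. Treated in triplicate with graded concentrations of test samples (5 µL added per well), then incubated 72 h at 37 °C in 5% CO2.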

In the next experiment the test system is BXPC-3. Description: Cytotoxicity against human BxPC3 cells after 72 hrs by MTT assay. The settings on record: BXPC-3, 72 h.
The next experiment relates to KB. The experiment is described as follows: Cytotoxicity against human KB cells after 72 hrs by MTT assay. The procedure, abridged: as §1
The next experiment has as its system MCF7. Description: Cytotoxicity against human MCF7 cells after 72 hrs by MTT assay. The settings on record: MCF7, 72 h.
The next experiment deals with KM-20L2. The experiment is described as follows: Cytotoxicity against human KM20L2 cells after 72 hrs by MTT assay. To be noted: KM-20L2, 72 h.
For another experiment, the system named is SF-268. The experiment is described as follows: Cytotoxicity against human SF268 cells after 72 hrs by MTT assay. To be noted: SF-268, 72 h.
The next experiment concerns MH60. Description: Cytotoxicity against mouse MH60 cells after 72 hrs by MTT assay. The settings on record: MH60, 72 h. In short, it runs like this: as §1
Another experiment relates to NCI-H460. The experiment is described as follows: Cytotoxicity against human NCI-H460 cells after 72 hrs by MTT assay. The settings on record: NCI-H460, 72 h.

Structures are written as SMILES. In brackets after ≈: the same amount, converted by molar mass.

Regarding `C[C@]12CC[C@H](O)C[C@H]1CC[C@@H]1[C@@H]2C[C@@H](O)[C@]2(C)[C@@H](c3ccc(=O)oc3)C[C@H]3O[C@]132`, the 50% inhibitory concentration (IC50) worked out at 0.041 µg/mL (≈ 0.102 µM) in the experiment on DU-145; 0.045 µg/mL (≈ 0.112 µM) with HL-60; 0.12 µg/mL (≈ 0.3 µM) in the experiment with BXPC-3; 0.97 µg/mL (≈ 2.42 µM) with KB; 0.066 µg/mL (≈ 0.165 µM) in the experiment on MCF7; 0.012 µg/mL (≈ 0.03 µM) in the experiment on KM-20L2. In addition, the IC50 with SF-268 was 0.046 µg/mL (≈ 0.115 µM); with MH60 it was > 25 µg/mL; in the experiment on NCI-H460, 0.017 µg/mL (≈ 0.0424 µM).

As to `C[C@]12CC[C@H]3[C@@H](CC[C@@H]4C[C@@H](O)CC[C@@]43C=O)[C@]13OC3[C@H](O)[C@@H]2c1ccc(=O)oc1` (some centres not stated), the 50% inhibitory concentration (IC50) is > 1 µg/mL in the experiment on DU-145; 3 µg/mL (≈ 7.24 µM) in the experiment on HL-60; > 1 µg/mL with BXPC-3; 0.65 µg/mL (≈ 1.57 µM) in the experiment with KB; > 1 µg/mL in the experiment on MCF7; > 1 µg/mL with KM-20L2. The IC50 with SF-268 is > 1 µg/mL; in the experiment on MH60, > 25 µg/mL; with NCI-H460, > 1 µg/mL.

With `C[C@]12[C@H](CC[C@@H]3[C@@H]1CC[C@]1(C)[C@@H](c4ccc(=O)oc4)CC[C@]31O)C[C@@H](O)C[C@H]2O`, the IC50 in the experiment on DU-145 is 0.005 µg/mL (≈ 0.0124 µM); in the experiment with HL-60, < 0.01 µg/mL; with BXPC-3, 0.024 µg/mL (≈ 0.0596 µM); with KB, 0.19 µg/mL (≈ 0.472 µM); in the experiment on MCF7 it was 0.012 µg/mL (≈ 0.0298 µM); in the experiment with KM-20L2, 0.011 µg/mL (≈ 0.0273 µM). Also, the 50% inhibitory concentration (IC50) is 0.0044 µg/mL (≈ 0.0109 µM) with SF-268, > 25 µg/mL in the experiment on MH60 and 0.014 µg/mL (≈ 0.0348 µM) in the experiment with NCI-H460.

For the compound `C[C@]12CC[C@H]3[C@@H](CC[C@@H]4C[C@@H](O)CC[C@@]43C=O)[C@@]1(O)CC[C@@H]2c1ccc(=O)oc1`, the 50% inhibitory concentration (IC50) with DU-145 was 0.0046 µg/mL (≈ 0.0115 µM); with HL-60, < 0.01 µg/mL; in the experiment with BXPC-3 it was 0.014 µg/mL (≈ 0.035 µM); with MCF7, 0.0072 µg/mL (≈ 0.018 µM); in the experiment on KM-20L2, 0.0082 µg/mL (≈ 0.0205 µM); in the experiment on SF-268, 0.0047 µg/mL (≈ 0.0117 µM). In addition, the IC50 is > 25 µg/mL with MH60 and 0.018 µg/mL (≈ 0.0449 µM) with NCI-H460.

Regarding `C[C@]12CC[C@H](OC=O)C[C@H]1CC[C@@H]1[C@@H]2CC[C@]2(C)[C@@H](c3ccc(=O)oc3)C[C@H]3O[C@]132`, the half-maximal inhibitory concentration (IC50) was found to be 0.42 µg/mL (≈ 1.02 µM) with DU-145; 1 µg/mL (≈ 2.42 µM) with HL-60; 1.6 µg/mL (≈ 3.88 µM) with BXPC-3; 3.4 µg/mL (≈ 8.24 µM) in the experiment with KB; 0.6 µg/mL (≈ 1.45 µM) in the experiment on MCF7; 0.54 µg/mL (≈ 1.31 µM) in the experiment on KM-20L2. The IC50 with SF-268 worked out at 0.38 µg/mL (≈ 0.921 µM); with MH60, 8.1 µg/mL (≈ 19.6 µM); with NCI-H460 it was 0.53 µg/mL (≈ 1.28 µM).

On to `CC(=O)O[C@H]1[C@H]2O[C@]23[C@@H]2C[C@H](O)[C@@H]4C[C@@H](O)CC[C@]4(C)[C@H]2CC[C@]3(C)[C@H]1c1ccc(=O)oc1`, for which the IC50 with DU-145 was 0.21 µg/mL (≈ 0.458 µM); in the experiment on HL-60 it was 0.038 µg/mL (≈ 0.0829 µM); in the experiment on BXPC-3, 0.46 µg/mL (≈ 1 µM); in the experiment on KB, 0.87 µg/mL (≈ 1.9 µM); in the experiment on MCF7, 0.36 µg/mL (≈ 0.785 µM); in the experiment with KM-20L2, 0.28 µg/mL (≈ 0.611 µM). Further, the IC50 was 0.32 µg/mL (≈ 0.698 µM) with SF-268, > 25 µg/mL in the experiment with MH60 and 0.74 µg/mL (≈ 1.61 µM) in the experiment on NCI-H460.

In the case of `C[C@]12CC[C@H]3[C@@H](CC[C@@H]4C[C@@H](O)CC[C@@]43CO)[C@]13O[C@@H]3C[C@@H]2c1ccc(=O)oc1`, the IC50 in the experiment with DU-145 came to 0.38 µg/mL (≈ 0.949 µM); in the experiment on HL-60, 0.48 µg/mL (≈ 1.2 µM); in the experiment with BXPC-3, 0.63 µg/mL (≈ 1.57 µM); with KB, 1.2 µg/mL (≈ 3 µM); with MCF7, 0.33 µg/mL (≈ 0.824 µM); with KM-20L2, 0.45 µg/mL (≈ 1.12 µM). For the same compound, the 50% inhibitory concentration (IC50) is 0.25 µg/mL (≈ 0.624 µM) with SF-268, > 25 µg/mL in the experiment on MH60 and 0.44 µg/mL (≈ 1.1 µM) in the experiment with NCI-H460.

With `CC(=O)O[C@H]1C[C@]2(O)[C@@H]3CC[C@]4(O)C[C@@H](O)CC[C@]4(C)[C@H]3CC[C@]2(C)[C@H]1c1ccc(=O)oc1`, the concentration for half-maximal inhibition (IC50) in the experiment with DU-145 was 0.024 µg/mL (≈ 0.0521 µM); in the experiment with HL-60, < 0.01 µg/mL; with BXPC-3, 0.11 µg/mL (≈ 0.239 µM); in the experiment with KB, 0.2 µg/mL (≈ 0.434 µM); in the experiment on MCF7, 0.046 µg/mL (≈ 0.0999 µM); in the experiment with KM-20L2 it was 0.034 µg/mL (≈ 0.0738 µM). Further, the figures for the 50% inhibitory concentration (IC50) in the experiment with SF-268, with MH60 and in the experiment on NCI-H460 were 0.033 µg/mL (≈ 0.0717 µM), > 25 µg/mL and 0.048 µg/mL (≈ 0.104 µM), respectively.

Take `CC(=O)O[C@H]1[C@H]2O[C@]23[C@@H]2CC[C@@H]4C[C@@H](O)CC[C@]4(C)[C@H]2C[C@@H](O)[C@]3(C)[C@H]1c1ccc(=O)oc1`: the half-inhibitory concentration (IC50) in the experiment on HL-60 is < 0.01 µg/mL; with KB, 0.79 µg/mL (≈ 1.72 µM); in the experiment on MH60, > 25 µg/mL.

Regarding `C[C@]12CC[C@H]3[C@@H](CC[C@@H]4C[C@@H](O)CC[C@@]43CO)[C@]13O[C@@H]3[C@H](O)[C@@H]2c1ccc(=O)oc1`, the IC50 with HL-60 was 0.49 µg/mL (≈ 1.18 µM); in the experiment on KB, 3.9 µg/mL (≈ 9.36 µM); with MH60 it was > 25 µg/mL.

For `C[C@]12CC[C@H](O)C[C@H]1CC[C@@H]1[C@@H]2CC[C@]2(C)[C@@H](c3ccc(=O)oc3)CC[C@]12O` [BUFALIN], the IC50 with HL-60 was < 0.01 µg/mL; with KB it was 0.67 µg/mL (≈ 1.73 µM); with MH60 it was > 25 µg/mL.

Take `C[C@]12CC[C@H](O)C[C@H]1CC[C@@H]1[C@@H]2CC[C@]2(C)[C@@H](c3ccc(=O)oc3)C[C@H]3O[C@]132` [BUFOGENIN]: the 50% inhibitory concentration (IC50) in the experiment with HL-60 amounted to 0.5 µg/mL (≈ 1.3 µM); with KB it was 1.3 µg/mL (≈ 3.38 µM); in the experiment on MH60, 10 µg/mL (≈ 26 µM).

In the case of `CC(=O)O[C@H]1C[C@]2(O)[C@@H]3CC[C@@H]4C[C@@H](O)CC[C@]4(C)[C@H]3CC[C@]2(C)[C@H]1c1ccc(=O)oc1` [BUFOTALIN], the figures for the IC50 in the experiment on HL-60, in the experiment with KB and with MH60 were < 0.01 µg/mL, 0.19 µg/mL (≈ 0.427 µM) and > 25 µg/mL, respectively.

Regarding `CC(=O)O[C@H]1[C@H]2O[C@]23[C@@H]2CC[C@@H]4C[C@@H](O)CC[C@]4(C)[C@H]2CC[C@]3(C)[C@H]1c1ccc(=O)oc1` [CINOBUFAGIN], the half-inhibitory concentration (IC50) was < 0.01 µg/mL in the experiment with HL-60, 0.21 µg/mL (≈ 0.475 µM) in the experiment on KB and > 25 µg/mL with MH60.

For `CC(=O)O[C@H]1[C@H]2O[C@]23[C@@H]2CC[C@]4(O)C[C@@H](O)CC[C@]4(C)[C@H]2CC[C@]3(C)[C@H]1c1ccc(=O)oc1` [CINOBUFOTALIN], the IC50 in the experiment on HL-60 is 0.047 µg/mL (≈ 0.102 µM); with KB, 0.37 µg/mL (≈ 0.807 µM); with MH60, > 25 µg/mL.

For the compound `C[C@]12CC[C@H](O)C[C@H]1CC[C@@H]1[C@@H]2CC[C@]2(C)[C@@H](c3ccc(=O)oc3)[C@@H](O)C[C@]12O` [DESACETYLBUFOTALIN], the 50% inhibitory concentration (IC50) with HL-60 is 0.025 µg/mL (≈ 0.0621 µM); in the experiment with KB, 0.79 µg/mL (≈ 1.96 µM); in the experiment on MH60, > 25 µg/mL.

For `C[C@]12CC[C@H](O)C[C@H]1CC[C@@H]1[C@@H]2CC[C@]2(C)[C@@H](c3ccc(=O)oc3)[C@@H](O)[C@H]3O[C@]132` [DESACETYLCINOBUFAGIN], the IC50 in the experiment on HL-60 is 1 µg/mL (≈ 2.5 µM); in the experiment on KB, 0.44 µg/mL (≈ 1.1 µM); in the experiment with MH60 it was > 25 µg/mL.

On to `C[C@]12CC[C@H](O)C[C@@]1(O)CC[C@@H]1[C@@H]2CC[C@]2(C)[C@@H](c3ccc(=O)oc3)[C@@H](O)[C@H]3O[C@]132` [DESACETYLCINOBUFOTALIN], for which the half-maximal inhibitory concentration (IC50) in the experiment on HL-60 was 4.3 µg/mL (≈ 10.3 µM); with KB, 10 µg/mL (≈ 24 µM); with MH60, > 25 µg/mL.

As for `C[C@]12CC[C@H](O)C[C@H]1CC[C@@H]1[C@@H]2[C@H](O)C[C@]2(C)[C@@H](c3ccc(=O)oc3)CC[C@]12O` [GAMABUFOTALIN], the half-maximal inhibitory concentration (IC50) in the experiment on HL-60 is 0.014 µg/mL (≈ 0.0348 µM); in the experiment on KB it was 0.75 µg/mL (≈ 1.86 µM); with MH60, > 25 µg/mL.

Consider `C[C@]12CC[C@H](O)C[C@@]1(O)CC[C@@H]1[C@@H]2CC[C@]2(C)[C@@H](c3ccc(=O)oc3)CC[C@]12O` [TELOCINOBUFAGIN], for which the IC50 with HL-60 was < 0.01 µg/mL; in the experiment with KB, 1.3 µg/mL (≈ 3.23 µM); in the experiment on MH60, > 25 µg/mL.

As a reminder, the IC50 is the point on the concentration scale where inhibition reaches its midpoint.
